In ChEMBL document CHEMBL1128218, “New alpha-thiol dipeptide dual inhibitors of angiotensin-I converting enzyme and neutral endopeptidase EC 3.4.24.11” (J Med Chem, 1995):

What was measured:
[1] = target: T1, Angiotensin-converting enzyme (Oryctolagus cuniculus, UniProt P12822); test: Evaluation of in vitro inhibitory activity against Angiotensin I converting enzyme
T1 sequence (P12822 whole entry): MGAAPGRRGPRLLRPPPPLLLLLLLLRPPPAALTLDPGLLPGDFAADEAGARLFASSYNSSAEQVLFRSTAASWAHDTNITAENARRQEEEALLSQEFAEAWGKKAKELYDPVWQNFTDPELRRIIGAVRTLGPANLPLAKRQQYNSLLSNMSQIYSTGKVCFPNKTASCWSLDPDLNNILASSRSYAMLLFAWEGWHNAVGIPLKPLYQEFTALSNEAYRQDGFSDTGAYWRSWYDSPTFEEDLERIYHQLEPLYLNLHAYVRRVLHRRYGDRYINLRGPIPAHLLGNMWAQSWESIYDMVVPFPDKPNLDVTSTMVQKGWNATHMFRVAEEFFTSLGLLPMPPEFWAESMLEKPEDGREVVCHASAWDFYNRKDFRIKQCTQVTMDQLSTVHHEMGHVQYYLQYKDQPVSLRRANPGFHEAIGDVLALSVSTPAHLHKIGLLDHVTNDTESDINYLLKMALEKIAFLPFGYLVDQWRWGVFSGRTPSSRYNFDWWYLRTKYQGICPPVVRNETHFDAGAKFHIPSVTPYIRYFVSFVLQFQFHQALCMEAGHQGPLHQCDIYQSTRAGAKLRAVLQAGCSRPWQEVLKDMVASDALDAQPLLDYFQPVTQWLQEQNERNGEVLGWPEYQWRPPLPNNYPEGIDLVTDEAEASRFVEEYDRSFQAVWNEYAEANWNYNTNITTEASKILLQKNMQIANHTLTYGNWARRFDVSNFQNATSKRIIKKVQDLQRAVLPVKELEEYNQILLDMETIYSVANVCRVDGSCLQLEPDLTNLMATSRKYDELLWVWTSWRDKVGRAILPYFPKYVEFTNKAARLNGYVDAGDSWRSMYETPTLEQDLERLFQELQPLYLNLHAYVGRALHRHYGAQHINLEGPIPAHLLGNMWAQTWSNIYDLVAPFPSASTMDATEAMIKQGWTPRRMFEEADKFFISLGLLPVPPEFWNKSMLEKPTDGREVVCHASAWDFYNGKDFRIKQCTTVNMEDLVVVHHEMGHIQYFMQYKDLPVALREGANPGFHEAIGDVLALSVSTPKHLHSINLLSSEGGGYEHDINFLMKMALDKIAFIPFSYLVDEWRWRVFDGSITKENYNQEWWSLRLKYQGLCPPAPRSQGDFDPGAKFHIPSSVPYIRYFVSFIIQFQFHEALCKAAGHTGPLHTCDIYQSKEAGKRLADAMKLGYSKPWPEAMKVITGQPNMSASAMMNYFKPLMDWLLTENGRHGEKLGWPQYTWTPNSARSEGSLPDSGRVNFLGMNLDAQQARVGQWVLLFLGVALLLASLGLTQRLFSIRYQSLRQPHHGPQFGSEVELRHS
Method in brief: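 Rabbit lung ACE in 300 mM NaCl, 100 mM KH2PO4 (pH 8.3). Enzyme and drug mixed, then hippurylhistidylleucine (2 mg/mL stock) added and incubated 75 min at room temperature. Stopped with 1 N NaOH, o-phthalaldehyde added for 10 min at 25 °C, acidified with HCl, OD read at 360 nm.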

[2] = target: T2, Angiotensin-converting enzyme (Rattus norvegicus) (UniProt P47820); test: Evaluation of plasma inhibition of Angiotensin I converting enzyme activity in conscious rat 1 hour after intravenous administration at a dose of 10 mg/kg; assay type: functional, organism-based; parameters: dose 10 mg/kg
T2 sequence (whole entry): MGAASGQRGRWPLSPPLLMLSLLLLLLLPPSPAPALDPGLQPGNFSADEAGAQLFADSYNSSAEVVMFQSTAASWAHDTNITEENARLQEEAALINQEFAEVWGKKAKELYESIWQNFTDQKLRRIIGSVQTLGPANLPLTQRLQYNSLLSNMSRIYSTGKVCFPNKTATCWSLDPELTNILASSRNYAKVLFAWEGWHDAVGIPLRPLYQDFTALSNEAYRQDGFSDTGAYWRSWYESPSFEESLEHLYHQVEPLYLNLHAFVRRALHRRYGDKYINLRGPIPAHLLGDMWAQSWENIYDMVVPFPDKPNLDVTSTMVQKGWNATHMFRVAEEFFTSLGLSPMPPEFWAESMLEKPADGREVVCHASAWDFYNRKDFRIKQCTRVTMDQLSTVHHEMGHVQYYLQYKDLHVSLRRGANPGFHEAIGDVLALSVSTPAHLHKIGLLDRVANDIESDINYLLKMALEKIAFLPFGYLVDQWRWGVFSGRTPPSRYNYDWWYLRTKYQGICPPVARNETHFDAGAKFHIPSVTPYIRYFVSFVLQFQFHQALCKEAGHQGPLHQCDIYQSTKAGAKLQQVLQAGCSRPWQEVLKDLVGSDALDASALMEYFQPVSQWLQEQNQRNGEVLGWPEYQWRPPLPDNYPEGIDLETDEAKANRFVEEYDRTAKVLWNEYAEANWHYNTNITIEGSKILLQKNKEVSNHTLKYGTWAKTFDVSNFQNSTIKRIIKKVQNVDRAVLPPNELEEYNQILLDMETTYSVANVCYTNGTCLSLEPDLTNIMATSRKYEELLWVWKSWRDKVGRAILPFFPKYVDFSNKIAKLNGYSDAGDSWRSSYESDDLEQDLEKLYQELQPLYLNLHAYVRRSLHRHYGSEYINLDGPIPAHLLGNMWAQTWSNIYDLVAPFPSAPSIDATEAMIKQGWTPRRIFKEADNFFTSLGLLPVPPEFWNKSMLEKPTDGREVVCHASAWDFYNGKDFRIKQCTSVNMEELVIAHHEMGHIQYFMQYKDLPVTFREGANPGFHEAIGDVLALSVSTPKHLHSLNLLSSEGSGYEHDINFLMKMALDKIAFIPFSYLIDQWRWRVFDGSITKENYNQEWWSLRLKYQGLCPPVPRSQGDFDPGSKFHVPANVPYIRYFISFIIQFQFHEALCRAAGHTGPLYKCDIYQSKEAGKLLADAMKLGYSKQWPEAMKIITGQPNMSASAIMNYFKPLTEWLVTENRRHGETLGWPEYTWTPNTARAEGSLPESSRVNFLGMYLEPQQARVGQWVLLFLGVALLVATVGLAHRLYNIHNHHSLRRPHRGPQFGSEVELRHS
Method in brief: (§1)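 Male conscious normotensive Sprague-Dawley rats (275-390 g) fitted the day before with femoral arterial and venous catheters under methohexital anesthesia. Three angiotensin-I challenges (300 ng/kg iv) given as baseline. Compound given iv, ia or po (12.3 mg/kg po dose in 3% cornstarch at 1 mg/mL), then AI challenges repeated at set times. Pressor response compared with the mean baseline response and expressed as % inhibition.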

Neprilysin = target: T3, Neprilysin (Rattus norvegicus, UniProt P07861); test: Evaluation of in vitro inhibitory activity against Neutral endopeptidase
T3 sequence (P07861 whole entry): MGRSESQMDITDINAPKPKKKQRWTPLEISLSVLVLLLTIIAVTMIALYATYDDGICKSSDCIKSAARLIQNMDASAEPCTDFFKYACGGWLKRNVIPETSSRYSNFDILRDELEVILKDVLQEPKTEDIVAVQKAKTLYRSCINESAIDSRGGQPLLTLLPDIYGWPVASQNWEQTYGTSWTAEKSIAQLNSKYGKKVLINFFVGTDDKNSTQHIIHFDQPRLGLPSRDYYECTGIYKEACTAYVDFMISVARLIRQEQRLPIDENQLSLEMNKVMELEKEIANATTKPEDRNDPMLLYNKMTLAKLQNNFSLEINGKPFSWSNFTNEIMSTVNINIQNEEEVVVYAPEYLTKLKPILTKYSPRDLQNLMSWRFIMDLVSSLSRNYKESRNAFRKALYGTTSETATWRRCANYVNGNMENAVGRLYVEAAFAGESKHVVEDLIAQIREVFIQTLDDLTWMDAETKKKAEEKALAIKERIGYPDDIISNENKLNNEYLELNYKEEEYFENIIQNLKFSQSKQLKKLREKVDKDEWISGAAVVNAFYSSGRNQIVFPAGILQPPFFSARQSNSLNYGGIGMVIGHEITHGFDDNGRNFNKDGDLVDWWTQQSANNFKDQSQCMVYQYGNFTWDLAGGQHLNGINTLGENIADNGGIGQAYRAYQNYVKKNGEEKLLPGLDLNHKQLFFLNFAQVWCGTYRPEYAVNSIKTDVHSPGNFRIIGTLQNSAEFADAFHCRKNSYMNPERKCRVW
Method in brief: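 Rat kidney cortex membrane homogenate (4.2 μg protein) preincubated 10 min at 25 °C with increasing inhibitor concentrations. Then 500 μM GAAP (final) in 50 mM Tris pH 7.4 with leucine aminopeptidase M, 25 min at 25 °C. Done in duplicate; IC50 from curves of seven points near the IC50.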

[3] = target: T2, Angiotensin-converting enzyme (Rattus norvegicus); test: Evaluation of plasma inhibition of Angiotensin I converting enzyme activity in conscious rat 1 hour after peroral administration at a dose of 12.3 mg/kg; assay type: functional, organism-based; parameters: dose 12.3 mg/kg; method in brief: as §1
[4] = target: T2, Angiotensin-converting enzyme (Rattus norvegicus); test: Evaluation of plasma inhibition of Angiotensin I converting enzyme activity in conscious rat 6 hours after peroral administration at a dose of 12.3 mg/kg; assay type: functional, organism-based; parameters: dose 12.3 mg/kg; method in brief: as §1
[5] = target: T2, Angiotensin-converting enzyme (Rattus norvegicus); test: Evaluation of plasma inhibition of Angiotensin I converting enzyme activity in conscious rat 4 hours after peroral administration at a dose of 12.3 mg/kg; assay type: functional, organism-based; parameters: dose 12.3 mg/kg; method in brief: as §1
[6] = target: T2, Angiotensin-converting enzyme (Rattus norvegicus); test: Evaluation of plasma inhibition of Angiotensin I converting enzyme activity in conscious rat 2 hours after peroral administration at a dose of 12.3 mg/kg; assay type: functional, organism-based; parameters: dose 12.3 mg/kg; method in brief: as §1
[7] = target: T2, Angiotensin-converting enzyme (Rattus norvegicus); test: Evaluation of plasma inhibition of Angiotensin I converting enzyme activity in conscious rat 2 hours after intravenous administration at a dose of 10 mg/kg; assay type: functional, organism-based; parameters: dose 10 mg/kg; method in brief: as §1
[8] = target: T2, Angiotensin-converting enzyme (Rattus norvegicus); test: Evaluation of plasma inhibition of Angiotensin I converting enzyme activity in conscious rat 6 hours after ia administration at a dose of 10 mg/kg; assay type: functional, organism-based; parameters: dose 10 mg/kg; method in brief: as §1
[9] = target: T2, Angiotensin-converting enzyme (Rattus norvegicus); test: Evaluation of plasma inhibition of Angiotensin I converting enzyme activity in conscious rat 2 hours after ia administration at a dose of 10 mg/kg; assay type: functional, organism-based; parameters: dose 10 mg/kg; method in brief: as §1
[10] = target: T2, Angiotensin-converting enzyme (Rattus norvegicus); test: Evaluation of plasma inhibition of Angiotensin I converting enzyme activity in conscious rat 1 hour after ia administration at a dose of 10 mg/kg; assay type: functional, organism-based; parameters: dose 10 mg/kg; method in brief: as §1
[11] = target: T2, Angiotensin-converting enzyme (Rattus norvegicus); test: Evaluation of plasma inhibition of Angiotensin I converting enzyme activity in conscious rat 4 hours after ia administration at a dose of 10 mg/kg; assay type: functional, organism-based; parameters: dose 10 mg/kg; method in brief: as §1

IC50 [1]	inhibition [2]	IC50 (Neprilysin)	SMILES	further results
0.017 µM	3%	0.0052 µM	O=C(O)[C@H](Cc1ccc(O)cc1)NC(=O)C1(NC(=O)C2(S)CCCC2)CCCC1	
0.033 µM	22%	0.0087 µM	CC(C)[C@H](S)C(=O)NC1(C(=O)N[C@@H](Cc2ccc(O)cc2)C(=O)O)CCCCC1	inhibition [7]: 10%

More lines, now with the values behind:

SMILES	IC50 [1]	inhibition [2]	IC50 (Neprilysin)	further results
COc1ccc(C[C@H](NC(=O)C2(NC(=O)[C@@H](S)C(C)C)CCCC2)C(=O)O)cc1	0.019 µM		0.0022 µM	
CCOC(=O)[C@H](Cc1c[nH]c2ccccc12)NC(=O)C1(NC(=O)[C@@H](SC(C)=O)C(C)C)CCCC1				inhibition [3]: 83%; inhibition [4]: 64%; inhibition [5]: 71%; inhibition [6]: 72%
CC(C)[C@H](S)C(=O)NC1(C(=O)N[C@@H](Cc2c[nH]c3ccc(O)cc23)C(=O)O)CCCC1	0.013 µM		0.002 µM	
O=C(O)CN1C(=O)[C@@H](N[C@@H](CCc2ccccc2)C(=O)O)CCc2ccccc21				inhibition [8]: 7%; inhibition [9]: 74%; inhibition [10]: 100%; inhibition [11]: 27%
